Measured values collected from several papers.
Compare with care: the assays were run in different laboratories.
ADRB3: Beta-3 adrenergic receptor (ADRB3, Homo sapiens, UniProt P13945)
MMP13: Collagenase 3 (MMP13, Homo sapiens, UniProt P45452)
PGR: Progesterone receptor (PGR, Homo sapiens, UniProt P06401)

`O=C(Nc1cccnn1)N1CCN([C@@H]2CCOc3cc(C(F)(F)F)ccc32)CC1` gave an inhibition of -4% (ADRB3; cell-free assay; 20 µM).
The inhibition of `COc1cc(Nc2ncc(F)c(Nc3ccc4c(n3)NC(=O)C(C)(C)O4)n2)cc(OC)c1OC` is reported as 47% (Calcium/calmodulin-dependent protein kinase type II subunit gamma (CAMK2G, Homo sapiens, UniProt Q13555); binding, competition with immobilised ligand; 10 µM).
The inhibition of `O=C(NC[C@H](O)CO)[C@@H]1C[C@H](c2ccccc2)CCN1` (mixture of isomers) is reported as -11.2% (ADRB3; ligand displacement, radioligand; 10 µM).
With `CN(C)C(=O)COC(=O)Cc1ccc(OC(=O)c2ccc(NC(=N)N)cc2)cc1` the inhibition was 24% (MMP13; enzyme activity, inhibitor; 10 µM).
With `CN(CCN1CCC(OC(=O)Nc2ccccc2-c2ccccc2)CC1)C(=O)c1ccc(CN2CCC(C(N)=O)CC2)cc1` the inhibition was 0% (PGR; ligand displacement, radioligand; 1 µM).
`C#Cc1n[nH]c2c(-c3cn([C@@H](C)c4ccccc4)c(=O)[nH]c3=O)cc(F)cc12` gave an inhibition of 3.8% (Dual specificity protein kinase CLK2 (CLK2, Homo sapiens, UniProt P49760); enzyme activity, inhibitor; 0.1 µM).
For `C[C@H](C(=O)N[C@H]1COc2ccccc2[C@@H]1S(C)(=O)=O)c1ccc(F)cc1`, the inhibition was -4% (MMP13; enzyme activity, inhibitor; 10 µM).
With `CC(C)C[C@H](NC(=O)[C@H](Cc1ccccc1)NC(=O)c1cnccn1)B(O)O` the inhibition was 84.2% (Chymase (CMA1, Homo sapiens, UniProt P23946); enzyme activity, inhibitor; 33 µM).
`COc1ccc2[nH]c(C(O)c3ccc(Cl)cc3)c(CCNC(C)=O)c2c1` (centres unmarked) gave an inhibition of 40 to 50% (Calmodulin-1 (CALM1, Homo sapiens, UniProt P0DP23); enzyme activity, inhibitor; 50 µM).
With `C#Cc1n[nH]c2c(-c3cn([C@@H](C)c4ccccn4)c(=O)[nH]c3=O)cc(F)cc12` the inhibition was -0.7% (Serine/threonine-protein kinase Sgk1 (SGK1, Homo sapiens, UniProt O00141); enzyme activity, inhibitor; 0.1 µM).
The inhibition of `Cc1nc(C(C)(C)NC(=O)O[C@@H]2CN3CCC2CC3)cs1` is reported as less than 50% (N-terminal Xaa-Pro-Lys N-methyltransferase 1 (Homo sapiens, UniProt Q9BV86); enzyme activity, inhibitor, fluorescence; 100 µM).
With `c1ccc(C(NCCNC(c2ccccc2)c2ccccc2)c2ccccc2)cc1` the inhibition was -2% (Adenosine receptor A2b (ADORA2B, Homo sapiens, UniProt P29275); cell-free assay; 10 µM).
For `N=C(N)c1ccc2cc(OC(=O)c3ccc(N=C(N)N)cc3)ccc2c1`, the inhibition was 75% (MMP13; enzyme activity, inhibitor; 10 µM).
With `COc1ccc(S(=O)(=O)N2CCCCC2)cc1C` the inhibition was less than 30% (PGR; ligand displacement, radioligand; 10 µM).
